In ChEMBL document CHEMBL1806465, “Synthesis and biological evaluation of 4-nitro-substituted 1,3-diaryltriazenes as a novel class of potent antitumor agents” (Eur J Med Chem, 2011):
The source made the active and inactive calls. The rule behind the calls is not given here.

What was measured:
[1] = test system: HeLa; experiment: Cell cycle arrest in human HeLa cells assessed as accumulation at S phase at 21 uM after 48 hrs by propidium iodide staining -based flow cytometry (reference value: 26.3 %); format: functional
Outline: (§1)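 HeLa seeded at 100 000 cells/well, treated next day with 0.78, 7 or 21 µM for 24, 48 or 72 h. Adherent plus floating cells collected, PBS-washed, fixed overnight in 70% ethanol at −20 °C, RNase A 30 µg/ml 1 h RT, propidium iodide 16.7 µg/ml 30 min dark; DNA content by flow cytometry, phase percentages including subG1 reported.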

[2] = Therapeutic index, ratio IC50 for human Hep2 cells to IC50 for normal human fibroblasts; format: cell-based, HEp-2; settings: Hep2 cells versus normal human fibroblasts, read-out: Ratio IC50
Outline: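 IC50 values came from an MTT assay. Cells were seeded at 3000 per well and dosed the next day, with each concentration in quadruplicate. After 72 h at 37 °C, MTT (20 µg/well) was added for 4 h; formazan was dissolved in DMSO and read at 545 nm. Each experiment was done three times. Normal skin fibroblasts were used at 32 and 36 population doublings. T.I. = tumor-cell IC50 / fibroblast IC50.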

[3] = test system: HeLa; experiment: Cell cycle arrest in human HeLa cells assessed as accumulation at S phase at 0.78 uM after 72 hrs by propidium iodide staining -based flow cytometry (reference value: 23.5 %); format: functional; outline: as §1
[4] = test system: HeLa; experiment: Cytotoxicity against human HeLa cells after 72 hrs by MTT assay; format: functional, cell-based
[5] = test system: HeLa; experiment: Induction of reactive oxygen species generation in human HeLa cells after 8 hrs by FACS analysis; format: functional, cell-based
Outline: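 Logarithmically growing HeLa cells were preloaded with 10 µM CM-H2DCFDA for 1 h. They were then exposed to 7, 20 or 40 µM for 8 h, or to 7 µM for 2, 4 or 6 h. Cells were trypsinized, fixed in cold 80% methanol, resuspended in PBS and read for fluorescence by flow cytometry. The positive control was 0.01% H2O2 for 30 min.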

[6] = test system: HeLa; experiment: Cell cycle arrest in human HeLa cells assessed as accumulation at G2/M phase at 7 uM after 24 hrs by propidium iodide staining -based flow cytometry (reference value: 11.7 %); format: functional; outline: as §1
[7] = test system: RT-112; experiment: Cytotoxicity against human RT112 cells after 72 hrs by MTT assay; format: functional, cell-based; settings: RT-112, 72 h
Outline: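 MTT assay: 3000 cells/well seeded, compound added next day, each concentration in quadruplicate, 72 h at 37 °C; medium replaced with 20 µg MTT/well for 4 h, formazan dissolved in DMSO, OD 545 nm. […] Fibroblasts: normal skin fibroblasts from donor, DMEM/10% FBS, used at 32 and 36 population doublings.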

[8] = test system: HeLa; experiment: Cell cycle arrest in human HeLa cells assessed as accumulation at G0/G1 phase at 21 uM after 72 hrs by propidium iodide staining -based flow cytometry (reference value: 66.9 %); format: functional; outline: as §1
[9] = test system: HeLa; experiment: Cell cycle arrest in human HeLa cells assessed as accumulation at G0/G1 phase at 0.78 uM after 48 hrs by propidium iodide staining -based flow cytometry (reference value: 63.8 %); format: functional; outline: as §1
[10] = test system: HeLa; experiment: Cell cycle arrest in human HeLa cells assessed as accumulation at G0/G1 phase at 0.78 uM after 72 hrs by propidium iodide staining -based flow cytometry (reference value: 66.9 %); format: functional; outline: as §1
[11] = test system: HeLa; experiment: Induction of CHOP expression in human HeLa cells at 7 uM after 16 to 48 hrs by Western blot analysis; format: functional, cell-based
Outline: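 Log-phase HeLa exposed to a concentration series for 48 h, or to 7 µM over a time course. Extracts resolved on 10% SDS gels, blotted to nitrocellulose, blocked 5% milk; anti-CHOP 1:1000 in 5% BSA overnight at 4 °C, HRP secondary 1:5000 2 h RT, ECL detection; ERK2 reprobe as loading control.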

[12] = test system: HeLa; experiment: Cell cycle arrest in human HeLa cells assessed as accumulation at S phase at 7 uM after 48 hrs by propidium iodide staining -based flow cytometry (reference value: 26.3 %); format: functional; outline: as §1
[13] = test system: HeLa; experiment: Cell cycle arrest in human HeLa cells assessed as accumulation at S phase at 7 uM after 72 hrs by propidium iodide staining -based flow cytometry (reference value: 23.5 %); format: functional; outline: as §1
[14] = test system: HeLa; experiment: Cell cycle arrest in human HeLa cells assessed as accumulation at S phase at 0.78 uM after 48 hrs by propidium iodide staining -based flow cytometry (reference value: 26.3 %); format: functional; outline: as §1

`CC(=O)N(/N=N/c1ccc([N+](=O)[O-])cc1Cl)c1ccc([N+](=O)[O-])cc1Cl` showed an Activity [1] of 15.2%, a selectivity ratio [2] of 0.044 and an Activity [3] of 32.5%. The IC50 [4] was 630 nM, the Activity [5] was “Dose-dependent effect” and the Activity [6] was 10%. The IC50 [7] was 7.2 µM, the Activity [8] was 79% and the Activity [9] was 74.5%. For the same molecule, the Activity [10] was 59.1%, the Activity [11] was “Active” and the Activity [12] was 14.2%. For the same molecule, the Activity [13] was 15.2% and the Activity [14] was 18.5%.
